Experimental data published in ChEMBL document CHEMBL4680077, “Differentiation of skeletal osteogenic progenitor cells to osteoblasts with 3,4-diarylbenzopyran based amide derivatives: Novel osteogenic agents” (Eur J Med Chem, 2016).
The source made the active and inactive calls. The calls are words filed in the database; no cut-off is given here.

Columns and labels:
[1] = Toxicity in ovariectomized BALB/c mouse assessed as uterine estrogenicity by measuring uterine weights at 1 to 10 mg/kg, po administered for 30 days and measured on day 30; assay type: organism-based; details: in vivo, 720 h, dose 1-10 mg/kg, time 30 day
Procedure, shortened: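 Six-to-eight-week-old balb/c mice (n = 10) were ovariectomized and dosed orally for 30 consecutive days: test agent at 1 or 10 mg kg-1 day-1, or 17β-E2 at 0.01 mg kg-1 day-1. Uterine weights were recorded and compared with the Ovx vehicle group; mean ± SEM.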

[2] = Acute toxicity in Swiss albino mouse assessed as absolute ovary weight at 5 mg/kg, po measured after 7 days (reference value: 0.04+/- 0.02 g); assay type: organism-based; details: in vivo, 168 h, time 7 day
[3] = Acute toxicity in Swiss albino mouse assessed as tissue protein level at 300 mg/kg, po measured after 7 days (reference value: 0.029 +/- 0.004 mg/ml); assay type: organism-based; details: in vivo, 168 h, time 7 day
[4] = Acute toxicity in Swiss albino mouse assessed as monocyte count at 50 mg/kg, po measured after 7 days (reference value: 12.58 +/- 2.86 %); assay type: organism-based; details: in vivo, 168 h, time 7 day
[5] = Acute toxicity in Swiss albino mouse assessed as WBC count per thousand/mm3 at 50 mg/kg, po measured after 7 days (reference value: 6.84 +/- 0.83 /mm3); assay type: organism-based; details: in vivo, 168 h, time 7 day
[6] = Acute toxicity in Swiss albino mouse assessed as absolute liver weight at 50 mg/kg, po measured after 7 days (reference value: 1.11 +/- 0.04 g); assay type: organism-based; details: in vivo, 168 h, time 7 day
[7] = Acute toxicity in Swiss albino mouse assessed as lymphocyte count at 300 mg/kg, po measured after 7 days (reference value: 37.97 +/- 1.80 %); assay type: organism-based; details: in vivo, 168 h, time 7 day
[8] = Acute toxicity in Swiss albino mouse assessed as albumin level at 50 mg/kg, po measured after 7 days (reference value: 3.24 +/- 0.30 g/dL); assay type: organism-based; details: in vivo, 168 h, time 7 day
[9] = Acute toxicity in Swiss albino mouse assessed as absolute spleen weight at 300 mg/kg, po measured after 7 days (reference value: 0.17 +/- 0.03 g); assay type: organism-based; details: in vivo, 168 h, time 7 day
[10] = Acute toxicity in Swiss albino mouse assessed as morbidity at 5 to 1000 mg/kg, po measured after 7 days; assay type: organism-based; details: in vivo, 168 h, dose 5-1000 mg/kg, time 7 day
Procedure, shortened: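 Acute oral toxicity per OECD guidelines 420, 423 and 425. Swiss albino mice received a single oral dose at 5, 50, 300 or 1000 mg kg1 body weight, with vehicle controls. Animals were watched for morbidity, mortality and observational changes over 7 days. Tail-vein blood was then taken for hematology and serum biochemistry. Organs were inspected at sacrifice. n = 6 per group.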

[11] = Acute toxicity in Swiss albino mouse assessed as absolute kidney weight at 300 mg/kg, po measured after 7 days (reference value: 0.29 +/- 0.02 g); assay type: organism-based; details: in vivo, 168 h, time 7 day
[12] = Acute toxicity in Swiss albino mouse assessed as absolute heart weight at 5 mg/kg, po measured after 7 days (reference value: 0.12 g); assay type: organism-based; details: in vivo, 168 h, time 7 day
[13] = Acute toxicity in Swiss albino mouse assessed as relative spleen weight at 1000 mg/kg, po measured after 7 days (reference value: 0.73 +/- 0.14 %); assay type: organism-based; details: in vivo, 168 h, time 7 day
[14] = Acute toxicity in Swiss albino mouse assessed as triglycerides level at 300 mg/kg, po measured after 7 days (reference value: 58.51 +/- 10.82 mg/dL); assay type: organism-based; details: in vivo, 168 h, time 7 day
[15] = Volume of distribution in Sprague-Dawley rat at 1 mg/kg, po measured upto 24 hrs by LC-MS/MS analysis; assay type: ADME, organism-based; details: in vivo
Procedure, shortened: (§1)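 Female Sprague-Dawley rats (n = 4), fasted overnight 12–14 h, dosed orally at 1 mg kg-1 as a 0.25% CMC suspension and fed 3 h post-dose. Retro-orbital blood was taken from 0.25 to 24 h. Plasma was hexane-extracted and assayed by LC-MS/MS. Cmax and Tmax were read from the data; other parameters came from non-compartmental analysis. Mean ± S.D.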

Mus musculus = assay: In vivo osteogenic activity in ovariectomized BALB/c mouse assessed as increase in force required to break bone at 1 to 10 mg/kg, po via gavage administered for 1 month by TKC Muromachi bone strength testing method; assay type: functional, organism-based; details: dose 1-10 mg/kg, time 1.0 months
Procedure, shortened: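 Ovariectomized balb/c mice were gavaged with 1 or 10 mg kg-1 daily for one month. Bones were then tested on a bone strength tester for energy, stiffness and force to break. Mean ± SEM compared with the Ovx vehicle group.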

[16] = Half life in Sprague-Dawley rat at 1 mg/kg, iv measured upto 24 hrs by LC-MS/MS analysis; assay type: ADME, organism-based; details: in vivo
[17] = Acute toxicity in Swiss albino mouse assessed as relative liver weight at 1000 mg/kg, po measured after 7 days (reference value: 6.81 +/- 2.14 %); assay type: organism-based; details: in vivo, 168 h, time 7 day
[18] = AUC (0 to infinity) in Sprague-Dawley rat at 1 mg/kg, iv measured upto 24 hrs by LC-MS/MS analysis; assay type: ADME, organism-based; set-up: route intravenous, dose 1 mg/kg, time <=24; details: in vivo
Procedure, shortened: (§2)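 Female Sprague-Dawley rats (n = 4 per route), fasted overnight; 1 mg/kg oral (0.25% CMC) or i.v. tail-vein bolus (DMSO-PEG400-ethanol-water). Plasma was sampled to 24 h and assayed by LC-MS/MS (0.5-200 ng/mL). Non-compartmental AUC0-∞ = AUC0-t + Clast/kel; mean ± S.D.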

[19] = Half life in Sprague-Dawley rat at 1 mg/kg, po measured upto 24 hrs by LC-MS/MS analysis; assay type: ADME, organism-based; details: in vivo; procedure, shortened: as §1
[20] = Acute toxicity in Swiss albino mouse assessed as triglycerides level at 1000 mg/kg, po measured after 7 days (reference value: 58.51 +/- 10.82 mg/dL); assay type: organism-based; details: in vivo, 168 h, time 7 day
[21] = Acute toxicity in Swiss albino mouse assessed as triglycerides level at 50 mg/kg, po measured after 7 days (reference value: 58.51 +/- 10.82 mg/dL); assay type: organism-based; details: in vivo, 168 h, time 7 day
[22] = AUC (0 to infinity) in Sprague-Dawley rat at 1 mg/kg, po measured upto 24 hrs by LC-MS/MS analysis; assay type: ADME, organism-based; set-up: route oral, dose 1 mg/kg, time <=24; details: in vivo; procedure, shortened: as §2
[23] = Acute toxicity in Swiss albino mouse assessed as SGPT level at 50 mg/kg, po measured after 7 days (reference value: 14.04 +/- 1.45 U/L); assay type: organism-based; details: in vivo, 168 h, time 7 day
[24] = Acute toxicity in Swiss albino mouse assessed as neutrophil count at 300 mg/kg, po measured after 7 days (reference value: 41.50 +/- 4.08 %); assay type: organism-based; details: in vivo, 168 h, time 7 day
[25] = Acute toxicity in Swiss albino mouse assessed as absolute kidney weight at 1000 mg/kg, po measured after 7 days (reference value: 0.29 +/- 0.02 g); assay type: organism-based; details: in vivo, 168 h, time 7 day
[26] = Acute toxicity in Swiss albino mouse assessed as absolute kidney weight at 50 mg/kg, po measured after 7 days (reference value: 0.29 +/- 0.02 g); assay type: organism-based; details: in vivo, 168 h, time 7 day
Calvarial osteoblast = assay: Induction of osteoblast differentiation in mouse calvarial osteoblast assessed as increase in ERalpha expression at 1 pM incubated for 48 hrs by Western blot analysis; assay type: functional, cell-based
Procedure, shortened: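 Calvarial osteoblasts at 60–70% confluence were treated ± compound for 48 h, with 100 pM E2 as positive control. Lysates (30 µg protein) were resolved on 10% SDS-PAGE, transferred to PVDF and probed for ER-α and ER-β with HRP secondaries and ECL detection. Bands were quantified by densitometry normalized to β-actin.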

Q: Which results are given for CCCCN(C)C(=O)CCCCOc1ccc([C@H]2c3ccc(OC)cc3OC(C)(C)[C@@H]2c2ccccc2)cc1?
A: Activity [1]: Non-Toxic; Activity [2]: 0.07 g; Activity [3]: 0.034 mg/mL; Activity [4]: 12.35%; Activity [5]: 5.69 /mm3; Activity [6]: 1.23 g; Activity [7]: 42.9%; Activity [8]: 2.77 g/dL; Activity [9]: 0.13 g; Activity [10]: Non-Toxic; Activity [11]: 0.27 g; Activity [12]: 0.12 g; Activity [13]: 0.5%; Activity [14]: 57.55 mg/dL; Vd [15]: 5.822 L/kg; Activity (Mus musculus): Active; half-life [16]: 3.52 h; Activity [17]: 5.28%; AUC(0-inf) [18]: 906 ng·h/mL; half-life [19]: 3.62 h; Activity [20]: 92.31 mg/dL; Activity [21]: 83.78 mg/dL; AUC [22]: 119.404 ng·h/mL; Activity [23]: 17.18 U/L; Activity [24]: 41.54%; Activity [25]: 0.29 g; Activity [26]: 0.26 g; Activity (Calvarial osteoblast): inactive
